According to BindingDB's records for doi:10.1021/jm990600c (University of California, 2000):
Where a name gives a salt, the structure may show the parent alone.

Columns and labels:
[1] = target: T1, Gag-Pol polyprotein [489-587] (Human immunodeficiency virus 1, UniProt P04585); assay: Tested in vitro against strand -transfer (ST) activity in the presence of Mg2+ as the cationic cofactor
T1 construct: 489-587
Summary of the method: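 Strand transfer by purified recombinant HIV-1 integrase with Mg2+ as cofactor, monitored in a microtiter plate format with viral-end and target DNAs; product detected through a digoxygenin label in the DNA; compounds titrated.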

[2] = target: T1, Gag-Pol polyprotein [489-587]; assay: Inhibition of 3'-processing (TC) in the presence of Mn2+ in vitro
Summary of the method: (§1)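 Purified recombinant HIV-1 integrase with DNAs mimicking one viral cDNA end and a target DNA, Mn2+ as the divalent cofactor; compounds titrated in. Terminal cleavage (3'-processing) and strand-transfer products resolved and read by gel assay.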

[3] = target: T1, Gag-Pol polyprotein [489-587]; assay: Inhibition of strand -transfer (ST) activity in the presence of Mn2+; summary of the method: as §1

Row | Structure (SMILES) | IC50 [1] [µM] | IC50 [2] [µM] | IC50 [3] [µM]
1 | CC1(C)CC2(CC(C)(C)c3cc(N)c(O)cc32)c2cc(O)c(N)cc21 [3,3,3',3'-tetramethyl-1,1'-spirobi(indan)-5,5'-diamino-6,6'-diol Dihydrochloric salt] | 33 |  | 
2 | CC1(C)CC2(CC(C)(C)c3cc(Br)c(O)cc32)c2cc(O)c(Br)cc21 [5,5'-dibromo-3,3,3',3'-tetramethyl-1,1'-spirobi[2,3-dihydro-1H-indene]-6,6'-diol] |  | 11 | 10
3 | CC1(C)CC2(CC(C)(C)c3cc(C=O)c(O)cc32)c2cc(O)c(C=O)cc21 [6,6'-dihydroxy-3,3,3',3'-tetramethyl-1,1'-spirobi[2,3-dihydro-1H-indene]-5,5'-dicarbaldehyde] | 16 | 35 | 6
4 | CC1(C)CC2(CC(C)(C)c3c(Br)c(O)c(O)c(Br)c32)c2c(Br)c(O)c(O)c(Br)c21 [4,4',7,7'-tetrabromo-3,3,3',3'-tetramethyl-1,1'-spirobi[2,3-dihydro-1H-indene]-5,5',6,6'-tetraol] | 15 | 3.14 | 1.78
5 | CC1(C)CC2(CC(C)(C)c3cc([N+](=O)[O-])c(O)c([N+](=O)[O-])c32)c2cc(O)c([N+](=O)[O-])cc21 (centres undefined) [3,3,3',3'-tetramethyl-5,5',7'-trinitro-1,1'-spirobi[2,3-dihydro-1H-indene]-6,6'-diol] | 47 | 44 | 25
6 | CC1(C)CC2(CC(C)(C)c3ccc(O)cc32)c2cc(O)ccc21 [3,3,3',3'-tetramethyl-1,1'-spirobi[2,3-dihydro-1H-indene]-6,6'-diol] |  | 275 | 231
7 | CC1(C)CC2(CC(C)(C)c3ccc(O)c(NC(N)=O)c32)c2cc(O)c(NC(N)=O)cc21 (centres undefined) [3,3,3',3'-tetramethyl-1,1'-spirobi(indan)-6,6'-dihydroxy-5,7'-bisurea] |  | 420 | 350
8 | CC1(C)CC2(CC(C)(C)c3cc(I)c(O)cc32)c2cc(O)c(I)cc21 [5,5'-diiodo-3,3,3',3'-tetramethyl-1,1'-spirobi[2,3-dihydro-1H-indene]-6,6'-diol] |  | 6.28 | 3.12
9 | CC1(C)CC2(CC(C)(C)c3ccc(O)c([N+](=O)[O-])c32)c2cc(O)c([N+](=O)[O-])cc21 (centres undefined) [3,3,3',3'-tetramethyl-5,7'-dinitro-1,1'-spirobi[2,3-dihydro-1H-indene]-6,6'-diol] | 100 | 47 | 53
10 | CC1(C)CC2(CC(C)(C)c3cc(O)c(O)cc32)c2cc(O)c(O)cc21 [HIV-1 Integrase Inhibitor] |  | 17 | 5
11 | CC1(C)CC2(CC(C)(C)c3cc(S(=O)(=O)O)c(O)cc32)c2cc(O)c(S(=O)(=O)O)cc21 [6,6'-dihydroxy-3,3,3',3'-tetramethyl-1,1'-spirobi[2,3-dihydro-1H-indene]-5,5'-disulfonic acid] | 69 |  | 
12 | CC1(C)CC2(CC(C)(C)c3c(Br)c(OS(=O)(=O)O)c(OS(=O)(=O)O)c(Br)c32)c2c(Br)c(OS(=O)(=O)O)c(OS(=O)(=O)O)c(Br)c21 [3,3,3',3'-tetramethyl-1,1'-spirobi(indan)-4,4',7,7'-tetrabromo-5,5',6,6'-tetrol tetrasulfate] | 4 | 1.4 | 0.35
13 | CC1(C)CC2(CC(C)(C)c3cc(OS(=O)(=O)O)c(OS(=O)(=O)O)cc32)c2cc(OS(=O)(=O)O)c(OS(=O)(=O)O)cc21 [3,3,3',3'-tetramethyl-1,1'-spirobi(indan)-5,5',6,6'-tetrol tetrasulfate] |  | 2.8 | 2
